ChEMBL document CHEMBL1151448, “Comparative antianaerobic activities of doripenem determined by MIC and time-kill analysis” (2008)
Converted amounts (≈) assume the structure as drawn. The source made the active and inactive calls. No cut-off for these calls is given here.

Legend:
[1] = tested on: Bacteroides fragilis; test: Bactericidal activity against beta lactamase-positive Bacteroides fragilis isolated from intra-abdominal infection and pelvic inflammatory disease patients assessed as bacterial killing at MIC after 24 hrs by time kill analysis; assay type: functional
Summary of the method: (§1)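 Macrodilution time-kill in prereduced brucella broth with 5% laked horse blood, hemin 5 μg/ml and vitamin K1 1 μg/ml, at final inoculum 10^6–10^7 CFU/ml. […] Viable counts were taken at 6, 12, 24 and 48 h on plates incubated 48 h anaerobically. 99.9% kill was taken as bactericidal.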

[2] = tested on: Bacteroides fragilis; test: Bactericidal activity against beta lactamase-positive Bacteroides fragilis isolated from intra-abdominal infection and pelvic inflammatory disease patients assessed as bacterial killing at 2 times MIC after 48 hrs by time kill analysis; assay type: functional; summary of the method: as §1
[3] = tested on: Clostridioides difficile; test: Bactericidal activity against Clostridium difficile isolated from intra-abdominal infection and pelvic inflammatory disease patients assessed as bacterial killing at MIC after 24 hrs by time kill analysis; assay type: functional; summary of the method: as §1
[4] = tested on: Bacteroides thetaiotaomicron; test: Antimicrobial activity against beta lactamase-positive Bacteroides thetaiotaomicron isolated from intra-abdominal infection and pelvic inflammatory disease patients after 48 hrs by agar dilution method; assay type: functional
Summary of the method: (§2)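 CLSI agar dilution on brucella blood agar supplemented with laked sheep blood, hemin and vitamin K. Inocula of about 1 × 10^5 CFU/spot were applied by Steers replicator, and plates were incubated 48 h at 35°C in an anaerobic glove box. MIC was the concentration giving marked growth reduction versus the anaerobic control plate. QC strains were included each run, and β-lactamase was detected by Cefinase disk.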

[5] = tested on: Fusobacterium necrophorum; test: Antimicrobial activity against Fusobacterium necrophorum isolated from intra-abdominal infection and pelvic inflammatory disease patients after 48 hrs by agar dilution method; assay type: functional; summary of the method: as §2
[6] = tested on: Porphyromonas asaccharolytica; test: Antimicrobial activity against Porphyromonas asaccharolyticus isolated from intra-abdominal infection and pelvic inflammatory disease patients after 48 hrs by agar dilution method; assay type: functional; summary of the method: as §2
[7] = tested on: Peptostreptococcus anaerobius; test: Antimicrobial activity against Peptostreptococcus anaerobius isolated from intra-abdominal infection and pelvic inflammatory disease patients after 48 hrs by agar dilution method; assay type: functional; summary of the method: as §2
[8] = tested on: Thomasclavelia ramosa; test: Antimicrobial activity against Clostridium ramosum isolated from intra-abdominal infection and pelvic inflammatory disease patients after 48 hrs by agar dilution method; assay type: functional; summary of the method: as §2
[9] = tested on: Parabacteroides distasonis; test: Antimicrobial activity against beta lactamase-positive Bacteroides distasonis isolated from intra-abdominal infection and pelvic inflammatory disease patients after 48 hrs by agar dilution method; assay type: functional; summary of the method: as §2
[10] = tested on: Bacteroides thetaiotaomicron; test: Bactericidal activity against beta lactamase-positive Bacteroides thetaiotaomicron isolated from intra-abdominal infection and pelvic inflammatory disease patients assessed as bacterial killing at 2 times MIC after 48 hrs by time kill analysis; assay type: functional; summary of the method: as §1
[11] = tested on: Prevotella intermedia; test: Bactericidal activity against beta lactamase-positive Prevotella intermedia isolated from intra-abdominal infection and pelvic inflammatory disease patients assessed as bacterial killing at 2 times MIC after 48 hrs by time kill analysis; assay type: functional
Summary of the method: (§3)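 Anaerobic macrodilution time-kill. Inoculum from brucella blood plates, prepared and diluted in prereduced brucella broth inside the anaerobe chamber. Final 10^6 to 10^7 CFU/ml in prereduced brucella broth with 5% laked horse blood cells, 5 μg/ml hemin and 1 μg/ml vitamin K1. […] Shaken at 35°C for 48 h. Viable counts taken at 6, 12, 24 and 48 h. 99.9% kill taken as bactericidal.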

[12] = tested on: Bacteroides fragilis; test: Antimicrobial activity against beta lactamase-positive Bacteroides fragilis isolated from intra-abdominal infection and pelvic inflammatory disease patients after 48 hrs by agar dilution method; assay type: functional; summary of the method: as §2
[13] = tested on: Prevotella denticola; test: Antimicrobial activity against beta lactamase-positive Prevotella denticola isolated from intra-abdominal infection and pelvic inflammatory disease patients after 48 hrs by agar dilution method; assay type: functional; summary of the method: as §2
[14] = tested on: Bacteroides thetaiotaomicron; test: Bactericidal activity against beta lactamase-positive Bacteroides thetaiotaomicron isolated from intra-abdominal infection and pelvic inflammatory disease patients assessed as bacterial killing at MIC after 24 hrs by time kill analysis; assay type: functional; summary of the method: as §1
[15] = tested on: Fusobacterium nucleatum; test: Bactericidal activity against beta lactamase-positive Fusobacterium nucleatum isolated from intra-abdominal infection and pelvic inflammatory disease patients assessed as bacterial killing at MIC after 24 hrs by time kill analysis; assay type: functional; summary of the method: as §3
[16] = tested on: Porphyromonas levii; test: Antimicrobial activity against Porphyromonas levii isolated from intra-abdominal infection and pelvic inflammatory disease patients after 48 hrs by agar dilution method; assay type: functional; summary of the method: as §2
[17] = tested on: Clostridioides difficile; test: Bactericidal activity against Clostridium difficile isolated from intra-abdominal infection and pelvic inflammatory disease patients assessed as 99.9% bacterial killing at 2 times MIC after 48 hrs by time kill analysis; assay type: functional, organism-based; summary of the method: as §1
[18] = tested on: Fusobacterium nucleatum; test: Bactericidal activity against beta lactamase-positive Fusobacterium nucleatum isolated from intra-abdominal infection and pelvic inflammatory disease patients assessed as bacterial killing at 2 times MIC after 48 hrs by time kill analysis; assay type: functional; summary of the method: as §3
[19] = tested on: Prevotella nigrescens; test: Antimicrobial activity against beta lactamase-positive Prevotella nigrescens isolated from intra-abdominal infection and pelvic inflammatory disease patients after 48 hrs by agar dilution method; assay type: functional; summary of the method: as §2
[20] = tested on: Clostridioides difficile; test: Bactericidal activity against Clostridium difficile isolated from intra-abdominal infection and pelvic inflammatory disease patients assessed as bacterial killing at 2 times MIC after 48 hrs by time kill analysis; assay type: functional; summary of the method: as §1
[21] = tested on: Clostridium perfringens; test: Bactericidal activity against Clostridium perfringens isolated from intra-abdominal infection and pelvic inflammatory disease patients assessed as bacterial killing at 2 times MIC after 48 hrs by time kill analysis; assay type: functional
Summary of the method: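 Time-kill in prereduced brucella broth with 5% laked horse blood cells, hemin and vitamin K1. […] Viable counts taken at 6, 12, 24 and 48 h, plates incubated 48 h anaerobically. Kill scored as 90%, 99% or 99.9%; 99.9% defines bactericidal.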

[22] = tested on: Bacteroides fragilis; test: Antimicrobial activity against beta lactamase-positive Bacteroides fragilis isolated from intra-abdominal infection and pelvic inflammatory disease patients after 48 hrs by time kill analysis; assay type: functional
Summary of the method: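 The MIC was read by inspecting macrodilution time-kill tubes. Vials held prereduced brucella broth with 5% laked horse blood cells, hemin 5 μg/ml and vitamin K1 1 μg/ml. Final inoculum was 10^6–10^7 CFU/ml, prepared inside the anaerobe chamber. Vials were incubated 48 h at 35°C in a shaking water bath.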

[23] = tested on: Fusobacterium varium; test: Antimicrobial activity against Fusobacterium varium isolated from intra-abdominal infection and pelvic inflammatory disease patients after 48 hrs by agar dilution method; assay type: functional; summary of the method: as §2
[24] = tested on: Parvimonas micra; test: Antimicrobial activity against Micromonas micros isolated from intra-abdominal infection and pelvic inflammatory disease patients after 48 hrs by agar dilution method; assay type: functional; summary of the method: as §2
[25] = tested on: Clostridium perfringens; test: Antimicrobial activity against Clostridium perfringens isolated from intra-abdominal infection and pelvic inflammatory disease patients after 48 hrs by agar dilution method; assay type: functional
Summary of the method: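 CLSI agar dilution on brucella blood agar supplemented with laked sheep blood, hemin and vitamin K. Inoculum about 1 × 10^5 CFU/spot, applied by Steers replicator. Plates incubated 48 h at 35°C in an anaerobic glove box. MIC is the concentration giving marked growth reduction versus the anaerobic control plate. Standard QC strains included in each run.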

[26] = tested on: [Clostridium] innocuum; test: Antimicrobial activity against Clostridium innocuum isolated from intra-abdominal infection and pelvic inflammatory disease patients after 48 hrs by agar dilution method; assay type: functional; summary of the method: as §2
[27] = tested on: Prevotella melaninogenica; test: Antimicrobial activity against beta lactamase-positive Prevotella melaninogenica isolated from intra-abdominal infection and pelvic inflammatory disease patients after 48 hrs by agar dilution method; assay type: functional; summary of the method: as §2

In the case of `C[C@@H](O)[C@H]1C(=O)N2C(C(=O)O)=C(S[C@@H]3CN[C@H](C(=O)Nc4cccc(C(=O)O)c4)C3)[C@H](C)[C@H]12`, the Activity [1] is reported as 90%, the Activity [2] is reported as 99% and the Activity [3] is reported as 90%. For the same compound, the MIC [4] was 0.5 µg/mL (≈ 1.05 µM), the MIC50 [4] was 0.5 µg/mL (≈ 1.05 µM) and the MIC90 [4] was 1 µg/mL (≈ 2.1 µM). The MIC [5] was at most 0.016 µg/mL, the MIC50 [5] was at most 0.016 µg/mL and the MIC90 [5] was 0.125 µg/mL (≈ 0.263 µM). For the same compound, the MIC [6] was at most 0.016 µg/mL, the MIC50 [7] was 0.5 µg/mL (≈ 1.05 µM) and the MIC90 [7] was 2 µg/mL (≈ 4.21 µM). It also gave an MIC [8] of 1 µg/mL (≈ 2.1 µM), an MIC50 [8] of 1 µg/mL (≈ 2.1 µM) and an MIC [9] of 0.5 µg/mL (≈ 1.05 µM). The MIC50 [9] was 0.5 µg/mL (≈ 1.05 µM), the MIC90 [9] was 1 µg/mL (≈ 2.1 µM) and the Activity [10] was 99%. The Activity [11] was 99%, the MIC [12] was 0.25 µg/mL (≈ 0.526 µM) and the MIC50 [12] was 0.25 µg/mL (≈ 0.526 µM). For the same compound, the MIC90 [12] was 2 µg/mL (≈ 4.21 µM), the MIC50 [13] was 0.125 µg/mL (≈ 0.263 µM) and the MIC90 [13] was 0.5 µg/mL (≈ 1.05 µM). The Activity [14] was 90%, the Activity [15] was 90% and the MIC [16] was at most 0.016 µg/mL. For the same compound, the Activity [17] was “inactive”, the Activity [18] was 99% and the MIC50 [19] was 0.03 µg/mL (≈ 0.0631 µM). It also gave an MIC90 [19] of 0.06 µg/mL (≈ 0.126 µM), an Activity [20] of 99% and an Activity [21] of 99%. It also gave an MIC [22] of 0.25 µg/mL (≈ 0.526 µM), an MIC [23] of 0.06 µg/mL (≈ 0.126 µM) and an MIC50 [23] of 0.06 µg/mL (≈ 0.126 µM). The MIC90 [23] was 0.125 µg/mL (≈ 0.263 µM), the MIC50 [24] was 0.03 µg/mL (≈ 0.0631 µM) and the MIC90 [24] was 0.125 µg/mL (≈ 0.263 µM). For the same compound, the MIC50 [25] was 0.06 µg/mL (≈ 0.126 µM), the MIC90 [25] was 0.125 µg/mL (≈ 0.263 µM) and the MIC [26] was 2 µg/mL (≈ 4.21 µM). For the same compound, the MIC50 [26] was 2 µg/mL (≈ 4.21 µM).

`C[C@@H](O)[C@H]1C(=O)N2C(C(=O)O)=C(S[C@@H]3CN[C@H](CNS(N)(=O)=O)C3)[C@H](C)[C@H]12` [DORIPENEM] gave an Activity [1] of 90%, an MIC50 [27] of 0.03 µg/mL (≈ 0.0713 µM) and an MIC90 [27] of 0.06 µg/mL (≈ 0.143 µM). For the same compound, the Activity [2] was 99%, the Activity [3] was 90% and the MIC [4] was 0.25 µg/mL (≈ 0.595 µM). The MIC50 [4] was 0.25 µg/mL (≈ 0.595 µM), the MIC90 [4] was 0.5 µg/mL (≈ 1.19 µM) and the MIC [5] was at most 0.016 µg/mL. The MIC50 [5] was at most 0.016 µg/mL, the MIC90 [5] was 0.25 µg/mL (≈ 0.595 µM) and the MIC [6] was at most 0.016 µg/mL. It also gave an MIC50 [7] of 0.25 µg/mL (≈ 0.595 µM), an MIC90 [7] of 2 µg/mL (≈ 4.76 µM) and an MIC [8] of 0.5 µg/mL (≈ 1.19 µM). The MIC50 [8] was 0.5 µg/mL (≈ 1.19 µM), the MIC50 [9] was 0.5 µg/mL (≈ 1.19 µM) and the MIC90 [9] was 1 µg/mL (≈ 2.38 µM). The Activity [10] was 99%, the Activity [11] was 99% and the MIC50 [12] was 0.25 µg/mL (≈ 0.595 µM). For the same compound, the MIC90 [12] was 1 µg/mL (≈ 2.38 µM), the MIC50 [13] was 0.03 µg/mL (≈ 0.0713 µM) and the MIC90 [13] was 0.125 µg/mL (≈ 0.297 µM). For the same compound, the Activity [14] was 90%, the Activity [15] was 90% and the MIC [16] was 0.03 µg/mL (≈ 0.0713 µM). The Activity [17] was “inactive”, the Activity [18] was 99% and the MIC50 [19] was 0.03 µg/mL (≈ 0.0713 µM). The MIC90 [19] was 0.06 µg/mL (≈ 0.143 µM), the Activity [20] was 99% and the Activity [21] was 99%. For the same compound, the MIC [22] was 0.25 µg/mL (≈ 0.595 µM), the MIC50 [23] was 0.125 µg/mL (≈ 0.297 µM) and the MIC90 [23] was 0.125 µg/mL (≈ 0.297 µM). For the same compound, the MIC [24] was at most 0.016 µg/mL, the MIC50 [24] was at most 0.016 µg/mL and the MIC90 [24] was 0.06 µg/mL (≈ 0.143 µM). For the same compound, the MIC50 [25] was 0.03 µg/mL (≈ 0.0713 µM), the MIC90 [25] was 0.03 µg/mL (≈ 0.0713 µM) and the MIC [26] was 1 µg/mL (≈ 2.38 µM). For the same compound, the MIC50 [26] was 1 µg/mL (≈ 2.38 µM).
